Experiments:
Format in all cases: cell-based, Saccharomyces cerevisiae
[1] = test system: wild-type cells (RH144-3D); assay: 35S-a-factor internalization assay; conditions: after a 34 °C preincubation; data not shown
end3 cells (RH266-1D) [2] = assay: LY-CH accumulation in the vacuole; conditions: LY 4 mg/ml, fluorescence microscopy, minimum of 46 cells counted
In short: (§1)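 Cells grown overnight at 24°C, then harvested and split. One half stayed at 24°C. The other was shifted slowly to 35°C by resetting the water bath, and lucifer yellow CH (4 mg/ml) was added once 35°C was reached. Cells were washed extensively in ice-cold 50 mM sodium succinate pH 5 with 10 mM sodium azide, then viewed by Nomarski and fluorescence optics with 20–25 s exposures. Cells with clear vacuolar staining were scored positive. Cells without staining but with a vacuole visible by Nomarski were scored negative.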

end4 cells (RH268-1C) = assay: LY-CH accumulation in the vacuole; conditions: LY 4 mg/ml, fluorescence microscopy, minimum of 46 cells counted
In short: as §1

[3] = test system: wild-type cells (RH144-3D); assay: LY-CH accumulation in the vacuole; conditions: LY 4 mg/ml, fluorescence microscopy, minimum of 46 cells counted
In short: as §1

end3 cells (RH266-1D) [4] = assay: a-factor sensitivity halo assay; conditions: 24 °C
In short: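 Halo assay. Early log-phase cells were counted, washed with YPUAD and embedded in YPUAD containing 0.8% agar at 47°C. Disks containing α-factor were placed on the agar surface, and the radius of the growth-inhibition zone was read. The radius is logarithmically proportional to strain sensitivity.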

## C[C@@H]1C[C@@H]([C@H](O)CC2CC(=O)NC(=O)C2)C(=O)[C@@H](C)C1 [cycloheximide]
[1]
  effect of cycloheximide on a-factor internalization kinetics: identical to cells which receive no cycloheximide

## Lucifer yellow-CH [LY]
end3 cells (RH266-1D) [2]; 24 °C, 2 h
  % of cells showing vacuolar labeling: 4%
end3 cells (RH266-1D) [2]; 35 °C, 1 h
  % of cells showing vacuolar labeling: 4%
end4 cells (RH268-1C); 24 °C, 2 h
  % of cells showing vacuolar labeling: 10%
end4 cells (RH268-1C); 35 °C, 1 h
  % of cells showing vacuolar labeling: 0%
[3]; 24 °C, 2 h
  % of cells showing vacuolar labeling: 92%
[3]; 35 °C, 1 h
  % of cells showing vacuolar labeling: 97%

## alpha-factor
end3 cells (RH266-1D) [4]
  a-factor needed to form the same size halo, relative to end4 or wild-type cells: approximately two times less

From publication PMC2119492 (The Journal of Cell Biology, 1993)
